Assay results from ChEMBL document CHEMBL1121581, “4-Piperazinyl-10H-thieno[2,3-b][1,5]benzodiazepines as potential neuroleptics” (J Med Chem, 1980).

What was measured:
Mus musculus = assay: Hypothermia in mice after peroral administration; type: functional
[1] = Lethal dose in mice after perorla administration; type: toxicity, organism-based; settings: mouse, in vivo, po
Rattus norvegicus [2] = assay: Compound was assessed for its ability to block a conditioned avoidance response; Dose administered intraperitoneally is 40 mg/kg; 26-30%block; type: functional; settings: route intraperitoneal
How it was run: (§1)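 Shuttle-box conditioned avoidance in Lilly Wistar rats (120–130 g) pretrained to a 5-s buzzer with mild shock after a 1-s failure to respond. Groups of five had 10-min habituation and a 20-min test. Block was taken as shocks received as % of buzzer presentations and graded 0–5. Maximum dose was half the rotarod-disruption ED₅₀.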

Rattus norvegicus [3] = assay: Compound was assessed for its ability to produce catalepsy in rats; Dose administered perorally is 8 mg/kg; Group score is 4-7; type: functional; settings: route oral
How it was run: (§2)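 Groups of eight Lilly Wistar rats (180–190 g) were dosed orally, then checked at 0.5, 1, 1.5, 2, 3, 4 and 5 h. Front paws were placed on a 1.5-cm rod 7 cm above the table, and hold time was recorded up to 20 min. Each rat was scored 0–5 and its maximum scores were summed per group (maximum 40), then graded 0–4.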

Rattus norvegicus [4] = assay: Compound was assessed for its ability to block a conditioned avoidance response; Dose administered perorally is 8 mg/kg; 76-99%block; type: functional; settings: route oral
How it was run: (§3)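 Lilly Wistar rats (120–130 g) trained in a shuttle box to cross on a 5-s buzzer, with mild shock if no response within 1 s of buzzer end. Only rats with a high conditioned response were used. Groups of five were dosed orally 1 h 50 min before the session, then habituated 10 min and tested 20 min. Shocks were scored as % of stimuli and graded 0–5.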

Rattus norvegicus [5] = assay: Compound was assessed for its ability to block a conditioned avoidance response; Dose administered perorally is 12.5 mg/kg; 76-99%block; type: functional; settings: route oral; how it was run: as §3
Rattus norvegicus [6] = assay: Compound was assessed for its ability to produce catalepsy in rats; Dose administered perorally is 10 mg/kg; Group score is 4-7; type: functional; settings: route oral; how it was run: as §2
Rattus norvegicus [7] = assay: Compound was assessed for its ability to produce catalepsy in rats; Dose administered perorally is 25 mg/kg; Group score is 4-7; type: functional; settings: route oral; how it was run: as §2
Rattus norvegicus [8] = assay: Compound was assessed for its ability to block a conditioned avoidance response; Dose administered perorally is 50 mg/kg; 51-75%block; type: functional; settings: route oral; how it was run: as §3
Rattus norvegicus [9] = assay: Compound was assessed for its ability to produce catalepsy in rats; Dose administered perorally is 50 mg/kg; Group score is 8-15; type: functional; settings: route oral; how it was run: as §2
Rattus norvegicus [10] = assay: Compound was assessed for its ability to block a conditioned avoidance response; Dose administered perorally is 25 mg/kg; 26-30%block; type: functional; settings: route oral, in the assay text read “31-50%block” for “26-30%block”; how it was run: as §3
Rattus norvegicus [11] = assay: Compound was assessed for its ability to block a conditioned avoidance response; Dose administered perorally is 30 mg/kg; 51-75%block; type: functional; settings: route oral
How it was run: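 Trained Lilly Wistar rats (120–130 g) in a shuttle box, 5-s buzzer with mild shock if no response within 1 s of buzzer end. Only high-responders used; groups of five dosed orally 1 h 50 min before test, 10-min habituation, then 20-min session. Block = shocks as % of stimuli presented, scored 0–5 (3 = 51–75% block).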

Rattus norvegicus [12] = assay: Compound was assessed for its ability to produce catalepsy in rats; Dose administered perorally is 80; Group score is 8-15; type: functional
Rattus norvegicus [13] = assay: Compound was assessed for its ability to produce catalepsy in rats; Dose administered perorally is 10 mg/kg; Group score is 8-15; type: functional; settings: route oral; how it was run: as §2
Rattus norvegicus [14] = assay: Compound was assessed for its ability to block a conditioned avoidance response; Dose administered perorally is 10 mg/kg; 76-99%block; type: functional; settings: route oral; how it was run: as §3
Rattus norvegicus [15] = assay: Compound was assessed for its ability to block a conditioned avoidance response; Dose administered perorally is 30 mg/kg; Complete block of conditioned & unconditioned response; type: functional; settings: route oral; how it was run: as §3
Rattus norvegicus [16] = assay: Compound was assessed for its ability to block a conditioned avoidance response; Dose administered intraperitoneally is 50 mg/kg; 31-50%block; type: functional; settings: route intraperitoneal; how it was run: as §1
Rattus norvegicus [17] = assay: Compound was assessed for its ability to produce catalepsy in rats; Dose administered perorally is 1.25 mg/kg; Group score is 16-30; type: functional; settings: route oral; how it was run: as §2
Rattus norvegicus [18] = assay: Compound was assessed for its ability to block a conditioned avoidance response; Dose administered perorally is 1.25 mg/kg; 51-75%block; type: functional; settings: route oral; how it was run: as §3
Rattus norvegicus [19] = assay: Compound was assessed for its ability to block a conditioned avoidance response; Dose administered intraperitoneally is 40 mg/kg; no significant effect (0-25%block); type: functional; settings: route intraperitoneal; how it was run: as §1
Rattus norvegicus [20] = assay: Compound was assessed for its ability to produce catalepsy in rats; Dose administered perorally is 60 mg/kg; Group score is 8-15; type: functional; settings: route oral; how it was run: as §2
Rattus norvegicus [21] = assay: Compound was assessed for its ability to produce catalepsy in rats; Dose administered subcutaneously is 30 mg/kg; Group score is 4-7; type: functional; settings: route subcutaneous
Rattus norvegicus [22] = assay: Compound was assessed for its ability to block a conditioned avoidance response; Dose administered intraperitoneally is 20 mg/kg; 26-30%block; type: functional; settings: route intraperitoneal; how it was run: as §1
Rattus norvegicus [23] = assay: Compound was assessed for its ability to block a conditioned avoidance response; Dose administered perorally is 4 mg/kg; 26-30%block; type: functional; settings: route oral; how it was run: as §3
Rattus norvegicus [24] = assay: Compound was assessed for its ability to block a conditioned avoidance response; Dose administered intraperitoneally is 20 mg/kg; 31-50%block; type: functional; settings: route intraperitoneal; how it was run: as §1
Rattus norvegicus [25] = assay: Compound was assessed for its ability to produce catalepsy in rats; Dose administered perorally is 50 mg/kg; Group score is 0-3; type: functional; settings: route oral; how it was run: as §2
Rattus norvegicus [26] = assay: Compound was assessed for its ability to produce catalepsy in rats; Dose administered perorally is 12 mg/kg; Group score is 8-15; type: functional; settings: route oral; how it was run: as §2
Rattus norvegicus [27] = assay: Compound was assessed for its ability to block a conditioned avoidance response; Dose administered perorally is 6 mg/kg; 51-75%block; type: functional; settings: route oral; how it was run: as §3
Rattus norvegicus [28] = assay: Compound was assessed for its ability to block a conditioned avoidance response; Dose administered intraperitoneally is 50 mg/kg; 26-30%block; type: functional; settings: route intraperitoneal; how it was run: as §1
Rattus norvegicus [29] = assay: Compound was assessed for its ability to produce catalepsy in rats; Dose administered perorally is 12.5 mg/kg; Group score is 8-15; type: functional; settings: route oral; how it was run: as §2
Rattus norvegicus [30] = assay: Compound was assessed for its ability to block a conditioned avoidance response; Dose administered perorally is 10 mg/kg; 31-50%block; type: functional; settings: route oral; how it was run: as §3

Structure (SMILES) | EDmin (Mus musculus) | LD50 [1] | further results
CCc1cc2c(s1)Nc1ccc(F)cc1N=C2NCCN(C)C | 200 mg/kg | 400 mg/kg | Activity (Rattus norvegicus [2]): 1
Cc1cc2c(s1)Nc1ccc(F)cc1N=C2N1CCN(C)CC1 [FLUMEZAPINE] | 3 mg/kg | 200 mg/kg | Activity (Rattus norvegicus [3]): 1; Activity (Rattus norvegicus [4]): 4
CCc1cc2c(s1)Nc1ccc(F)cc1N=C2N1CC[N+](C)([O-])CC1 | 25 mg/kg | 200 mg/kg | Activity (Rattus norvegicus [5]): 4; Activity (Rattus norvegicus [6]): 1
CSc1ccc2c(c1)N(CCC1CCCCN1C)c1ccccc1S2 (stereo not drawn) [THIORIDAZINE] | 25 mg/kg | 400 mg/kg | Activity (Rattus norvegicus [7]): 1; Activity (Rattus norvegicus [8]): 3
CCc1cc2c(s1)Nc1cc(C)ccc1N=C2N1CCN(C)CC1 | 50 mg/kg | 150 mg/kg | Activity (Rattus norvegicus [9]): 2; Activity (Rattus norvegicus [10]): 2
CN1CCN(C2=Nc3cc(Cl)ccc3Nc3ccccc32)CC1 [CLOZAPINE] | 50 mg/kg | – | Activity (Rattus norvegicus [11]): 3; Activity (Rattus norvegicus [12]): 2
CC(C)c1cc2c(s1)Nc1ccc(F)cc1N=C2N1CCN(C)CC1 | 6.25 mg/kg | 50 mg/kg | Activity (Rattus norvegicus [13]): 2; Activity (Rattus norvegicus [14]): 4
CN1CCN(C2=Nc3cc(F)ccc3Nc3sccc32)CC1 | 25 mg/kg | > 200 mg/kg | Activity (Rattus norvegicus [15]): 5
CCc1cc2c(s1)Nc1ccc(F)cc1N=C2NCCCN1CCN(C)CC1 | 200 mg/kg | 400 mg/kg | Activity (Rattus norvegicus [16]): 2
O=C(CCCN1CCC(O)(c2ccc(Cl)cc2)CC1)c1ccc(F)cc1 [HALOPERIDOL] | 3 mg/kg | > 100 mg/kg | Activity (Rattus norvegicus [17]): 3; Activity (Rattus norvegicus [18]): 3
CCc1cc2c(s1)Nc1ccc(F)cc1N=C2NCCCO | >200 mg/kg | 400 mg/kg | Activity (Rattus norvegicus [19]): 0
CCc1cc2c(s1)Nc1ccc(F)cc1N=C2N1CCNCC1 | 100 mg/kg | > 800 mg/kg | Activity (Rattus norvegicus [20]): 2; Activity (Rattus norvegicus [21]): 1; Activity (Rattus norvegicus [22]): 1
CCc1cc2c(s1)Nc1cc(F)ccc1N=C2N1CCN(C)CC1 | 12.5 mg/kg | 150 mg/kg | Activity (Rattus norvegicus [23]): 1; Activity (Rattus norvegicus [3]): 1
CCc1cc2c(s1)Nc1ccc(F)cc1N=C2NCCN1CCCC1 | 200 mg/kg | > 400 mg/kg | Activity (Rattus norvegicus [24]): 2; Activity (Rattus norvegicus [25]): 0
CCc1cc2c(s1)Nc1ccc(F)cc1N=C2N1CCN(C)CC1 | 6.25 mg/kg | > 200 mg/kg | Activity (Rattus norvegicus [26]): 2; Activity (Rattus norvegicus [27]): 3
CCc1cc2c(s1)Nc1ccc(F)cc1N=C2NCCCN(C)C | >400 mg/kg | > 800 mg/kg | Activity (Rattus norvegicus [28]): 1
CCc1cc2c(s1)Nc1ccc(F)cc1N=C2N1CCN(CCCO)CC1 | 25 mg/kg | 400 mg/kg | Activity (Rattus norvegicus [29]): 2; Activity (Rattus norvegicus [30]): 2
